Screening data deposited in PubChem BioAssay by Broad Institute.
In the library only some 1.5% were active in any assay of this set; here they are far more common.
S100A4 inh HTS – S100A4-myosin IIA interaction inhibition | P26447 | S100A4/TAMRA-MyoIIA peptide fluorescence polarization | inhibition, % at 10.7 µM | hit rate 0.14% among 360,000 | AID 652163;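 active = mean inhibition of at least 70% across replicates, with every replicate also reaching that level; inconclusive = mean inhibition reaches 70% but some replicates fall short; inactive = mean inhibition below 70%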
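assay system = human S100A4 monomer with TAMRA-labelled myosin IIA peptide | also added = labelled myosin peptide probe, 5 nM | incubation = 5 min between mix addition and reading | control set = DMSO and TFP controls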
dFosB activator – enhances mouse delta FosB homodimer DNA binding; purified delta FosB, TAMRA-CDK5 oligo fluorescence polarization; percent of positive-control signal above neutral wells; activation, % at 25 µM; hit rate 0.99% among 340,000;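 active = mean activation above about 17%, with every replicate also reaching it, limit read from the data, passing the limit was not always enough; inconclusive = only one of the two conditions met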
RAD52 inh – RAD52 (human) annealing inhibition; P43351; recombinant RAD52 DNA annealing, FRET fluorescence; inhibition, % at 18.7 µM; hit rate 0.46% among 360,000; AID 651710;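 active = every replicate showing at least 50% inhibition; inconclusive = mean inhibition at least 50% but not in every replicate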
RAD54 inh – RAD54 (human) branch migration inhibition | inhibition, % at 10.4 µM | AID 602329 | RAD54 Holliday junction branch migration, FAM/BHQ fluorescence | hit rate 0.14% among 360,000;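 active = mean normalized replicate activity at least 40 and at least half of replicates scoring 40 or more; inconclusive = only one of the two criteria met; inactive = mean below 40 and under half of replicates reaching 40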;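 note: inhibitors cause a drop in the FAM fluorescence signal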
AF4-AF9 inh – blocks AF4 peptide binding to human AF9; P42568; AlphaScreen, biotin-AF4 peptide binding to FLAG-AF9; inhibition, % at 10 µM; hit rate 0.47% among 350,000;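 active = every replicate reaching a set inhibition limit, whatever the replicate mean, cut at about 25% in these data; inconclusive = mean inhibition reaches that limit but some replicates miss it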
Rad54 DNA ctr – counter-screen for Rad54 inhibitors: DNA binding compounds; Acridine orange-DNA displacement, fluorescence polarization, 20 min; hit rate 8% among 460; shares compounds with RAD54 inh; AID 651673; AC50, µM (highest dose often 35 µM);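 active = signal drop giving an AC50 within twice the top valid tested concentration of each sample, actives reach about 35 µM in these data; inactive = activity opposite to expected, plus the rest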;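 note: polarization loss reports compound binding to salmon sperm DNA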
Large screens that a line does not name were inactive (follow-up assays come after a bar, where shown).

CN(C)CC(=O)N[C@@H]1C=C[C@@H](CC(=O)NCc2ccccc2F)O[C@H]1CO	none (no result: dFosB activator)
COc1ccc(NC(=O)Nc2ccc3c(c2)C(=O)N([C@H](C)CO)C[C@H](C)[C@@H](CN(C)S(C)(=O)=O)OCCCC[C@@H](C)O3)cc1	none (no result: dFosB activator)
COc1ccc(Nc2c3c(nc4ccc(C)cc24)CCC3)cc1	RAD54 inh 54 | Rad54 DNA ctr inactive
Cc1ccc(-c2nc(N3CCN(C)CC3)c3ccccc3n2)cc1	RAD54 inh 57 | Rad54 DNA ctr inactive
O=C(CN1CCCC1)Nc1ccc(-c2nc3cc(NC(=O)CN4CCCC4)ccc3o2)cc1	RAD54 inh inconclusive (no result: S100A4 inh HTS, RAD52 inh, AF4-AF9 inh) | Rad54 DNA ctr inactive
CCN(CC)Cc1c(C(=O)N/N=C/c2ccncc2)nnn1-c1nonc1N	none
COc1ccc(CCNC(=O)c2cc3c(=O)n4cccc(C)c4nc3n(CCCN3CCOCC3)c2=N)cc1	RAD54 inh 59 | Rad54 DNA ctr inactive
Cn1nc(-c2ccccn2)nc2c(=O)n(C)c(=O)nc1-2	RAD54 inh 61 | Rad54 DNA ctr inactive
C=CCc1ccccc1OCC(O)CN1CCN(CCN2C(=O)c3cccc4cccc(c34)C2=O)CC1 (stereo unspecified)	dFosB activator 47, RAD54 inh 99, AF4-AF9 inh inconclusive | Rad54 DNA ctr inactive
CCCCN(C)CCNC(=O)c1cc2c(-c3cccc(OC)c3)nn(C)c2s1	RAD52 inh 65, RAD54 inh 72 | Rad54 DNA ctr inactive
CC1CCCCC1NC(=O)C1Cc2ccccc2CN1S(C)(=O)=O (stereo unspecified)	RAD54 inh inconclusive (no result: S100A4 inh HTS, RAD52 inh, AF4-AF9 inh) | Rad54 DNA ctr inactive
O=C(Nc1nnc(COc2ccc(F)cc2)s1)c1ccco1	RAD54 inh inconclusive (no result: dFosB activator) | Rad54 DNA ctr inactive
CCNC(=S)N1CCN(c2ccc([N+](=O)[O-])cc2)CC1	none (no result: S100A4 inh HTS, RAD52 inh, AF4-AF9 inh)
NNC(=O)c1oc2nc(-c3cccs3)cc(-c3ccco3)c2c1N	RAD54 inh inconclusive | Rad54 DNA ctr inactive
Cc1noc(C)c1S(=O)(=O)N(C)C[C@H]1Oc2ccc(NC(=O)C3CC3)cc2CC(=O)N([C@@H](C)CO)C[C@@H]1C	none (no result: dFosB activator)
CO[C@H]1CN(C)C(=O)c2ccc(NC(C)=O)cc2OC[C@@H](C)N(Cc2cncnc2)C[C@@H]1C	none (no result: dFosB activator)
O=C(C[C@H]1C[C@@H]2c3cc(NC(=O)Nc4ccccc4F)ccc3O[C@@H]2[C@H](CO)O1)NCc1ccc2c(c1)OCO2	none (no result: dFosB activator)
C[C@@H]1CN([C@H](C)CO)S(=O)(=O)c2ccc(-c3ccc(F)cc3)cc2O[C@@H]1CN(C)C(=O)Nc1ccccc1F	none (no result: dFosB activator)
CC(=O)Nc1sc2c(c1-c1nc3ccccc3s1)CN(C(C)C)CC2	dFosB activator inconclusive, RAD54 inh 67 | Rad54 DNA ctr 17µM
COc1ccc(S(=O)(=O)Nc2ccc3c(c2)[C@@H]2C[C@H](CC(=O)NCC4CC4)O[C@@H](CO)[C@@H]2O3)cc1	none (no result: dFosB activator)
C=CCc1ccccc1OCC(O)CN1CCN(C(=O)OCC)CC1 (stereo unspecified)	none (no result: S100A4 inh HTS, RAD52 inh, RAD54 inh, AF4-AF9 inh)
O=C1c2cccc3cccc(c23)C(=O)N1CCCn1ccnc1	RAD54 inh 51 (no result: dFosB activator) | Rad54 DNA ctr inactive
CC(C)NC(=O)Nc1ccc2c(c1)C(=O)N([C@H](C)CO)C[C@@H](C)[C@@H](CN(C)S(=O)(=O)c1ccc(F)cc1)O2	none (no result: dFosB activator)
CCCN(C)C[C@H]1OCCCC[C@H](C)Oc2ccc(NS(=O)(=O)c3ccccc3)cc2C(=O)N([C@@H](C)CO)C[C@H]1C	none (no result: dFosB activator)
COc1ccccc1C#Cc1ccc([C@@H]2[C@@H](CO)N3CCCCN(C(=O)C4CCCC4)C[C@@H]23)cc1	none (no result: dFosB activator)
Cc1ccc(CNC(=O)CN2CCN(Cc3ccc(C)cc3)C2=O)cc1	none (no result: S100A4 inh HTS, RAD52 inh, AF4-AF9 inh)
CCCc1nc2c(=O)n(C)c(=O)nc-2n(C)n1	RAD54 inh 74 | Rad54 DNA ctr inactive
CCN1CCCC1CNC(=O)c1cc2c(-c3cccc(OC)c3)nn(C)c2s1 (stereo unspecified)	RAD54 inh 50 (no result: S100A4 inh HTS, RAD52 inh, AF4-AF9 inh) | Rad54 DNA ctr inactive
CCCC(=O)Nc1ccc2c(c1)OC[C@H](C)N(Cc1cncnc1)C[C@@H](C)[C@H](OC)CN(C)C2=O	none (no result: dFosB activator)
C[C@H](CO)N1C[C@H](C)[C@@H](CN(C)C(=O)Nc2cccc3ccccc23)Oc2ccc(NC(=O)Cn3cnnn3)cc2CC1=O	none (no result: dFosB activator, RAD54 inh)
CCOCCCn1c(=N)c(C(=O)NCCN2CCOCC2)cc2c(=O)n3cccc(C)c3nc21	RAD54 inh 69 (no result: S100A4 inh HTS, RAD52 inh, AF4-AF9 inh) | Rad54 DNA ctr inactive
Cc1cccn2c(=O)c3cc(C(=O)NCC4CCCO4)c(=N)n(C4CCCCC4)c3nc12 (stereo unspecified)	RAD54 inh inconclusive | Rad54 DNA ctr inactive
